Data set [1] is described as follows: Cytotoxicity against human Huh7.5 cells assessed as reduction in cell viability incubated for 72 hrs by MTT assay. The class given is cell-based. The method, boiled down: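 Huh7.5 cells seeded at 3 × 10^4/cm2, grown 24 h, then exposed to compound for 72 h. Viability read by MTT assay. CC50 by Reed & Muench method, mean ± SD from three independent experiments.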
Background: Formazan colour is commonly taken as a measure of viable cells.

Data set [2] can be described thus: Resistance ratio of EC50 for antiviral activity against HCV J6/JFH/JC1 harboring D168V mutant infected in human Huh7.5 cells to EC50 for antiviral activity against wild-type HCV J6/JFH/JC1 infected in human Huh7.5 cells. The format is functional.
The test system of a further data set is Hepacivirus hominis. The data set is described as follows: Inhibition of HCV NS5B polymerase.
Data set [3] deals with T1, Chondroitin sulfate N-acetylgalactosaminyltransferase 1 (Homo sapiens) (UniProt Q8TDX6).
T1 sequence (whole entry): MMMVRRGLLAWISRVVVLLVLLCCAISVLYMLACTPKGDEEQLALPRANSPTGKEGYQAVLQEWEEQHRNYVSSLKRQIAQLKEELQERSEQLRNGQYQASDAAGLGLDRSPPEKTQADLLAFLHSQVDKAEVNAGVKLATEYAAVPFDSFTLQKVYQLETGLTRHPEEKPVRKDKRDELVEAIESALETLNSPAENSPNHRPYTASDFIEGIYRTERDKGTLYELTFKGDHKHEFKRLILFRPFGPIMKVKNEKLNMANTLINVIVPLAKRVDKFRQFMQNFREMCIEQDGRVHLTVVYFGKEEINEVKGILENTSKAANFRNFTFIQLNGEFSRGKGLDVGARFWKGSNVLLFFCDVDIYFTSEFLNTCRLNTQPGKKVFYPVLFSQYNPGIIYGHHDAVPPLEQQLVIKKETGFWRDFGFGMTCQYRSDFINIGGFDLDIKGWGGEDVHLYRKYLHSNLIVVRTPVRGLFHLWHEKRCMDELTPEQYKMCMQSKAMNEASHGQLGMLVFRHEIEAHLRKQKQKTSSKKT
The data set is described as follows: Destabilization of CSGalNacT-1 in human Huh7.5 cells assessed as reduction in CSGalNacT-1 mRNA levels at 6.25 to 100 uM measured after 72 hrs by qRT-PCR analysis. The conditions noted are these: dose 6.25-100 µM. The format is cell-based.

Data set [4] has as its system Hepatitis C virus. The data set is described as follows: Synergistic antiviral activity against HCV J6/JFH/JC1 infected in human HuH7.5 cells assessed as inhibition of viral protein levels at 6.25 uM in presence of sofosbuvir measured after 72 hrs by western blot analysis. The class given is functional, organism-based. The settings on record: Hepacivirus hominis. The method, boiled down: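 Huh7.5 cells infected with HCV (45 IU/cell) and simultaneously treated with compound (6.25 μM) alone, DAA alone, or both. […] Intracellular protein analysed by Western blot at 72 h. At least triplicate, mean ± SD, Student's t test.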
In general terms: Immunoblotting shows a protein as a band on a membrane.

The subject of another data set is Huh7.5. The data set is described as follows: Effect on Hsc70 expression level in human Huh7.5 cells at 6.25 to 25 uM by Western blot analysis. The format is functional, cell-based. The conditions noted are these: dose 6.25-25 µM.
Data set [5] has as its system Hepatitis C virus. The data set is described as follows: Antiviral activity against HCV J6/JFH/JC1 harboring S282T mutant infected in human Huh7.5 cells assessed as inhibition of viral replication measured after 72 hrs by qRT-PCR analysis. The class given is functional, organism-based, Hepacivirus hominis. The conditions noted are these: J6/JFH/JC1, Huh7.5, 72 h.
The target of data set [6] is T1, Chondroitin sulfate N-acetylgalactosaminyltransferase 1 (Homo sapiens). The data set is described as follows: Destabilization of CSGalNacT-1 in human Huh7.5 cells assessed as reduction in CSGalNacT-1 expression measured after 72 hrs by Western blot analysis. The format is cell-based. The conditions noted are these: dose 6.25-100 µM.
The target is the same in data set [7]. The data set is described as follows: Destabilization of CSGalNacT-1 in human Huh7.5 cells assessed as down regulation of CSGalNacT-1 protein levels at 25 uM measured after 24 hrs in presence of protease inhibitor MG132 by Western blot analysis. The class given is cell-based. The method, boiled down:
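Huh7.5 cells cotreated with compound (25 μM) and proteasome inhibitor MG132 (1 μM). Cells given compound alone or MG132 alone served as controls. After 24 h, total intracellular protein extracted and CSGalNAcT-1 detected by Western blot.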

For data set [8], the system named is Hepatitis C virus. The data set is described as follows: Synergistic antiviral activity against HCV J6/JFH/JC1 infected in human HuH7.5 cells assessed as combination index measured after 72 hrs in presence of daclatasvir by Chou-Talalay method. The format is functional, Hepacivirus hominis.
In data set [9] the test system is Hepatitis C virus. The data set is described as follows: Antiviral activity against HCV infected in human HuH7.5 cells assessed as inhibition of viral RNA levels during early stage at 6.25 to 25 uM incubated for 2 hrs prior to compound washout followed by supplementation of fresh culture medium and measured after 72 hrs by qRT-PCR analysis. The class given is functional, organism-based. The conditions noted are these: Hepacivirus hominis; Huh-7; dose 6.25-25 µM. The method, boiled down:
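Huh7.5 cells seeded 24 h earlier, infected with HCV (150 IU/cell) with simultaneous compound or solvent control for 2 h. Cells washed with PBS and given fresh medium. Intracellular RNA (qRT-PCR) and protein (Western blot) extracted at 72 h.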

Molecules are shown by their SMILES. The source made the active and inactive calls. The rule behind the calls is not given here.

For `COc1cc(/C=C/c2ccccc2)c(C(=O)O)c(O)c1CC=C(C)C`, in data set [1], the CC50 at 72 h was determined as 91 µM. Moreover, in data set [2], the “Ratio EC50” value came out at 1.3. In the data set on Hepacivirus hominis, the inhibition entry is “inactive”. In addition, the result (in data set [3]; in the data set with Huh7.5; in data set [7]; with Hepatitis C virus [9]) was inactive. Moreover, the outcome in the data set with Hepatitis C virus [4] was Active. Moreover, the EC50 in the data set on Hepatitis C virus [5] is 8.59 µM. Further, the Activity result in data set [6] was “Dose-dependent effect”. Moreover, the CI in the data set on Hepatitis C virus [8] worked out at 0.76.

The term CC50 denotes the concentration at which the toxic effect on the cells reaches its halfway point. The EC50 is the concentration giving half of the maximal effect.

Values taken from ChEMBL document CHEMBL4715793 (J Med Chem, 2016).
